Key:
[1] = system: Pax2 binding site at the AVPR2 promoter; experiment: ChIP at the AVPR2 promoter in IMCD cells in high salt; type: cell-based, mouse; details: 5 μM, high salt 24 hours
In short: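 Mouse mIMCD3 cells in triplicate were pretreated 4 h with DMSO or 5 μM test compound (per figure legend). They were then kept 24 h in control medium or NaCl-supplemented medium (500 mOsm/kg), with or without compound. Chromatin immunoprecipitation was followed by real-time PCR with primers for the Pax2 binding site at the AVPR2 promoter. Antibodies included PTIP, H3K4me3 and RNA Pol II CTD.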

[2] = Microsomal stability assay with NADPH-fortified mouse liver microsomes; type: in vitro ADME; details: for Half-life estimation in mouse liver microsomes: 1 μM compound, NADPH fortified, 5-60 min
In short: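 1μM test compound was incubated with 200μg pooled mouse liver microsomes in phosphate buffer (3.3mM MgCl2) with 4mg NADPH. Samples taken at 5, 10, 15, 30, 45 and 60 minutes were quenched with cold acetonitrile. After protein precipitation, supernatants were analyzed by LC/MS/MS and percent remaining plotted over time. Verapamil served as the high-clearance control.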

Pax2 [3] = molecular target: Pax2 (Mus musculus, UniProt P32114); type: cell-based; details: for Fold reduction (FR) of luminescence relative to vehicle treated Pax2 transfected PRS4-Luc cells: at 1.56 μM
Pax proteins = experiment: Phosphorylation of Pax proteins in cell systems; type: cell-based; details: Fig. S2
[4] = system: ovarian carcinoma (SKOV-3) cells; experiment: Phospho-histone H3 immunoblot in Pax2-negative SKOV-3 cells; type: cell-based, human; details: each concentration tested, 24 hours, vs vehicle (DMSO)
In short: (§1)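 Human RCC or SKOV-3 cells (RPMI 1640, 10% FBS) or HEK293 cells (DMEM, 10% FBS) were seeded at 5.0 × 10^4 cells/well and attached overnight. Cells had 24 h of increasing test compound concentrations or DMSO. Lysates were boiled 5 min at 95°C in 2X SDS buffer, separated on 8% or 15% gels, transferred to PVDF at 4°C and probed for phospho-H3 (Ser10), total H3 and β-actin. Significance was by ANOVA with Dunnett's test versus vehicle.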

HEK293 cells = experiment: Phospho-histone H3 immunoblot in HEK293 cells lacking Pax2; type: cell-based, human; details: increasing concentrations, 24 hours
In short: as §1

Pax2-positive RCC cells = experiment: Luciferase ATP; type: cell-based, human; details: each concentration tested, 18 hours
Pax8 = Pax8 (Homo sapiens, UniProt Q06710); experiment: PRS4-Luc luciferase reporter assay, Pax8 activation; type: cell-based; details: compared with Pax2
Avpr2 = experiment: RT-PCR of Avpr2 expression in IMCD cells in high salt; type: cell-based, mouse; details: 5 μM, 500 mOsm/kg, 24 hours
[5] = In vivo pharmacokinetics, plasma clearance in mice; parameters: species or system mouse
In short: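 Mice got one dose of test compound formulated at 3mg/mL in PBS with 20% DMSO and 50% PEG-400, given intravenously (5 mg/kg) or orally (15 mg/kg). Blood was drawn at 0.5, 2, 4 and 7 h and plasma isolated by centrifugation. Compound was measured by LC-MS/MS and plasma concentration plotted semi-logarithmically against time.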

UTA1/3 = experiment: RT-PCR of UTA1/UTA3 mRNA in IMCD cells in high salt; type: cell-based, mouse; details: 5 μM, high salt 24 hours
BRE-Luc cells = experiment: BRE-Luc counter screen; type: cell-based, human; details: for Selectivity in PRS4-Luc cells over BRE-Luc cells: 8-point titration, fresh powder, duplicate
In short: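 Clonal HEK293 cells with an integrated BRE-Luc reporter, kept in DMEM with 10% FBS at 37°C and 5% CO2, were prepared like the PRS4-Luc cells. 6 × 10^3 cells/well (384-well) went onto plates pre-dosed with test compound or DMSO, in 8-point titrations in duplicate from fresh powder. Plates were incubated overnight, then Steady-Glo was added and luminescence read.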

Cdh6 = experiment: Immunoblot of Cdh6 and Pax2 protein in Pax2-positive RCC; type: cell-based, human; details: 24 hours
In short: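 Pax2-positive human RCC cells grown in RPMI 1640 with 10% FBS were seeded at 5.0 × 10^4 cells/well, attached overnight, then exposed 24 h to increasing test compound concentrations or DMSO. Whole-cell lysates in 2X SDS buffer were run on SDS-PAGE, transferred to PVDF and probed for Cdh6, Pax2 and β-actin with ECL and film detection. Cdh6 densitometry was normalized to β-actin per lane.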

Pax5 = Pax5 (Homo sapiens, UniProt Q02548); experiment: PRS4-Luc luciferase reporter assay, Pax5 activation; type: cell-based; details: compared with Pax2
[6] = system: Pax2-negative SKOV-3 cells; experiment: Luciferase ATP; type: cell-based, human; details: only at 15 μM, tenfold the IC50, 18 hours
Pax2, Pax8, PTIP = experiment: Western blot of Pax2, Pax8 and PTIP protein levels in IMCD cells; type: cell-based, mouse; details: 5 μM, mIMCD cells
In short: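 Mouse IMCD cells were cultured 24 h in normal or high-salt medium with DMSO or 5 μM test compound. Lysates were western blotted for Pax2, Pax8 and PTIP.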

[7] = system: Pax8 binding site at the Slc14a2 promoter; experiment: ChIP at the Slc14a2 promoter and Pax8 western blot in IMCD cells in high salt; type: cell-based, mouse; details: 5 μM, high salt 24 hours
Pax2 expressing RCC = experiment: Phospho-histone H3 immunoblot; type: cell-based, human; details: 24 hours, vs vehicle
In short: as §1

Pax2 [8] = details: at 10 μM; ref Grimley et al., 2017; cited from earlier work

Pax2 (Mus musculus, UniProt P32114), sequence (P32114 1-391 isoform P32114-2): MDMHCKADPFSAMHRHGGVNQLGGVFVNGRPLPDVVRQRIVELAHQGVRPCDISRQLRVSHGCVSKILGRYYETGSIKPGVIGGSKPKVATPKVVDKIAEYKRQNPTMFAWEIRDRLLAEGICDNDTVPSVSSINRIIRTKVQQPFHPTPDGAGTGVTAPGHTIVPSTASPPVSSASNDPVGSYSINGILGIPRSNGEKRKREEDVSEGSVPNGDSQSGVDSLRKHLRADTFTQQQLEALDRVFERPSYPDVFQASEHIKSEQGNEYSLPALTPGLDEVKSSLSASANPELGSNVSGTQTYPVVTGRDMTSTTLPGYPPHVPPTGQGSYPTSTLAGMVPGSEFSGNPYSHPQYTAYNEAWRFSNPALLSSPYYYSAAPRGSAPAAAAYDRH
Pax5, sequence (Q02548 whole entry, species assumed): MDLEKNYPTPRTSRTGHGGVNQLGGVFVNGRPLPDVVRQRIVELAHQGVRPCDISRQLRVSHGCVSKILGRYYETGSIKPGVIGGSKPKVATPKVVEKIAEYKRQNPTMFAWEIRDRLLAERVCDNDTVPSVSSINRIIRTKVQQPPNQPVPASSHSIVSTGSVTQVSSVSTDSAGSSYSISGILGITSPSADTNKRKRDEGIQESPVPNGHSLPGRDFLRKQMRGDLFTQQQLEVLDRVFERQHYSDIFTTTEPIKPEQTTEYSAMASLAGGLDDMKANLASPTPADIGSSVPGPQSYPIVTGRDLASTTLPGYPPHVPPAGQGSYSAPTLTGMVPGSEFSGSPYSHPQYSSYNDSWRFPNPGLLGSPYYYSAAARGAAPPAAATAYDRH
Pax8, sequence (Q06710 whole entry, species assumed): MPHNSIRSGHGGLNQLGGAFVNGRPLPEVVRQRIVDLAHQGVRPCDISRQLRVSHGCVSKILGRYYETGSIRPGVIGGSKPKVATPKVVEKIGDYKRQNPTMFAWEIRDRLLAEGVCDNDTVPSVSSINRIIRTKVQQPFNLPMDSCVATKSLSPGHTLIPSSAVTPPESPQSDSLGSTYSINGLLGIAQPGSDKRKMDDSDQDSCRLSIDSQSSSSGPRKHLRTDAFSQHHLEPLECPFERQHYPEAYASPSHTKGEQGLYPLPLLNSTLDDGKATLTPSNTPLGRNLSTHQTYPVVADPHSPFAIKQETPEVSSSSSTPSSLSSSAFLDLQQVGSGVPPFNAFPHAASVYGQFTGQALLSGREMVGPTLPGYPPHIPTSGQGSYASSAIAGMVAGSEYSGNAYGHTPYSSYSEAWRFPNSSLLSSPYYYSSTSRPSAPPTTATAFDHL

Half-life estimation in mouse liver microsomes [2] [min] | Fold reduction (FR) of luminescence relative to vehicle treated Pax2 transfected PRS4-Luc cells (Pax2 [3]) | SMILES | Histone H3K4me3 and RNA PolII recruitment at the AVPR2 promoter (ChIP) [1] | Increased Pax2 binding to the Avpr2 promoter in high salt (ChIP) [1] | Recruitment of PTIP at the AVPR2 promoter (ChIP) [1] | Increased Avpr2 expression in response to high salt (Avpr2) | Increased UTA1/3 mRNA expression in high salt (UTA1/3) | Selectivity in PRS4-Luc cells over BRE-Luc cells (BRE-Luc cells) | Pax2, Pax8, or PTIP protein levels (Pax2, Pax8, PTIP) | Increased H3K4me3 and PolII binding at the Slc14a2 promoter (ChIP) [7] | Pax8 protein levels or binding to the Slc14a2 promoter [7] | Recruitment of PTIP and the H3K4 methyltransferase complex at the Slc14a2 promoter (ChIP) [7] | further results
7.89 | 0.58 | Cc1ccc(C)c(N2CCN(c3c(C)c(C)nc4ncnn34)CC2)c1 [BG-1] | prevented | no effect | inhibited | significantly inhibited | significantly inhibited | selective activity | did not affect | prevent | no effect | inhibit | Change of IC50 of BG1 in combination with EG1 (Pax2 [3]; fixed 10 μM EG1, Prs4-Luc reporter cells, Fig. S3): reduce the IC50; Effect on the phosphorylation of Pax proteins (Pax proteins): could not determine any discernible effects; pHH3 levels [4]: no significant change; pHH3 levels (HEK293 cells): did not significantly change; Percentage of viable cells (ATP luminescence) (Pax2-positive RCC cells): significantly and dose-dependently lowered; Inhibition of Pax8 activation of the PRS4-Luc reporter (Pax8): similarly inhibited; Stability in vivo, rank among the three compounds ([5]; IV 5 mg/kg or PO 15 mg/kg, plasma 0.5-7 h): most stable compound in vivo; Rate of plasma clearance compared to the other two compounds ([5]; intravenous 5 mg/kg single dose): lowest rate of clearance; Cdh6 protein levels (Cdh6; 1.5 μM): significant reduction; Pax2 protein levels (Cdh6; 1.5 μM): no effect; Pax2 protein levels (Cdh6; 15 μM): also reduced; Inhibition of Pax5 activation of the PRS4-Luc reporter (Pax5): similarly inhibited; Metabolically active cells (ATP luminescence) [6]: significant drop; pHH3 levels (Pax2 expressing RCC; 1.5 μM): significant reduction; pHH3 levels (Pax2 expressing RCC; 15 μM): significant reduction
46.24 | 0.78 | Cc1nc2ncnn2c(N2CCN(c3ccc(Cl)cc3)CC2)c1C [BG-2] | prevented | no effect | inhibited | significantly inhibited | significantly inhibited | selective activity | did not affect | prevent | no effect | inhibit | Stability in vitro, rank among the three compounds ([2]; mouse liver microsomes): most stable in vitro
25.39 | 0.82 | CCc1c(C)nc2ncnn2c1Nc1ccc(Cl)cc1 [BG-3] |  |  |  |  |  | selective activity |  |  |  |  | Signs of cytotoxicity in counter screen (BRE-Luc cells; PRS4-Luc and BRE-Luc cells, up to 50 μM): did not indicate signs of cytotoxicity
 |  | COc1ccccc1C(=O)Nc1ccc(C(=O)Nc2ccccc2C(=O)O)cc1 [EG1] |  |  |  |  |  |  |  |  |  |  | Maximal inhibition of Pax2 (Pax2 [8]): approximately 50%

— publication PMC8934255 (Cell chemical biology, 2021)
